Test results reported in ChEMBL document CHEMBL3585293, “Design, antiviral and cytostatic properties of isoxazolidine-containing amonafide analogues” (Bioorg Med Chem, 2015).

How the values were obtained:
HeLa [1] = test: Cytotoxicity against human HeLa cells assessed as reduction of cell survival after 48 hrs by MTT assay; type: functional, cell-based
K562 = test: Cytotoxicity against human K562 cells assessed as reduction of cell survival after 48 hrs by MTT assay; type: functional, cell-based; settings: K562, 48 h
Cytomegalovirus [2] = test: Antiviral activity against Cytomegalovirus Davis infected in HEL cells assessed as reduction of virus-induced cytopathogenicity; type: functional, organism-based; settings: Human betaherpesvirus 5, Davis
Human alphaherpesvirus 1 [3] = test: Antiviral activity against thymidine kinase-deficient acyclovir-resistant Herpes simplex virus 1 KOS infected in HEL cells assessed as reduction of virus-induced cytopathogenicity; type: functional, organism-based; settings: Human alphaherpesvirus 1, KOS
Cytomegalovirus [4] = test: Antiviral activity against Cytomegalovirus AD-169 infected in HEL cells assessed as reduction of virus-induced cytopathogenicity; type: functional, organism-based; settings: Human betaherpesvirus 5, AD-169, HEL
[5] = Cytotoxicity against HEL cells assessed as alternation of cell morphology by microscopic analysis; type: cell-based; settings: human
Human alphaherpesvirus 3 [6] = test: Antiviral activity against thymidine kinase-deficient Varicella-zoster virus infected in HEL cells assessed as reduction of virus-induced plaque formation; type: functional, organism-based; settings: Human alphaherpesvirus 3, HEL
How it was run: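 Plaque-reduction assay in HEL cells. TK+ VZV strains were Oka and YS; TK- strains were 07-1 and YS-R. Virus input was 100 PFU, with graded compound concentrations. Plaques were counted once formation was complete in untreated infected controls. Two independent experiments were run.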

Human alphaherpesvirus 3 [7] = test: Antiviral activity against Varicella-zoster virus expressing thymidine kinase infected in HEL cells assessed as reduction of virus-induced plaque formation; type: functional, organism-based; settings: Human alphaherpesvirus 3, HEL
How it was run: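 Plaque-reduction assay in HEL cells. TK+ VZV strains were Oka and YS; TK- strains were 07-1 and YS-R. Virus input was 100 PFU, with graded compound concentrations. Plaques were counted once formation was complete in untreated infected controls. […] Two independent experiments were run.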

MDCK = test: Cytotoxicity against MDCK cells assessed cell viability by MTS assay; type: cell-based, Canis lupus familiaris; settings: dog
How it was run: (§1)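 Cells were exposed to a range of compound concentrations. Viability was measured by the colorimetric formazan-based MTS assay.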

[8] = Cytotoxicity against CRFK cells assessed cell viability by MTS assay; type: cell-based, Felis catus; settings: cat; how it was run: as §1
Human alphaherpesvirus 2 = test: Antiviral activity against Herpes simplex virus 2 G infected in HEL cells assessed as reduction of virus-induced cytopathogenicity; type: functional, organism-based; settings: Human alphaherpesvirus 2, strain G
L1210 = test: Cytotoxicity against mouse L1210 cells assessed as inhibition of cell proliferation; type: functional, cell-based
Human alphaherpesvirus 1 [9] = test: Antiviral activity against Herpes simplex virus 1 KOS infected in HEL cells assessed as reduction of virus-induced cytopathogenicity; type: functional, organism-based; settings: Human alphaherpesvirus 1, KOS
HeLa [10] = test: Cytotoxicity against human HeLa cells assessed as inhibition of cell proliferation; type: functional, cell-based
CCRF-CEM [11] = test: Cytotoxicity against human CEM cells assessed as inhibition of cell proliferation; type: functional, cell-based
CCRF-CEM [12] = test: Potency index, ratio of 5-Fluorouracil IC50 to compound IC50 for human CEM cells; type: functional
Coxsackievirus B4 = test: Antiviral activity against Coxsackievirus B4 infected in African green monkey Vero cells assessed as reduction of virus-induced cytopathogenicity; type: functional, organism-based; settings: Enterovirus B
How it was run: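 Confluent Vero (Coxsackie B4) or HeLa (vesicular stomatitis virus) monolayers in 96-well plates were inoculated with 100 CCID50 virus or 20 PFU and incubated with varying compound concentrations. Cytopathicity was scored once complete in untreated infected controls. […] Two separate experiments were run.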

[13] = Cytotoxicity against African green monkey Vero cells assessed as alternation of cell morphology by microscopic analysis; type: cell-based; settings: chlorocebus sabaeus
How it was run: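 Vero cells were exposed to graded compound concentrations. MCC is the lowest concentration producing a microscopically detectable change in cell morphology. Two experiments were run.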

Punta Toro virus = test: Antiviral activity against Punta Toro virus infected in African green monkey Vero cells assessed as reduction of virus-induced cytopathogenicity; type: functional, organism-based
How it was run: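 Confluent Vero monolayers were infected with 100 CCID50 of virus and then incubated with a range of compound concentrations. Viral cytopathicity was scored once it was complete in untreated infected control cultures. […] Two independent experiments were run.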

| Compound | IC50 (HeLa [1]) | IC50 (K562) | EC50 (Cytomegalovirus [2]) | EC50 (Human alphaherpesvirus 1 [3]) | EC50 (Cytomegalovirus [4]) | MCC [5] | EC50 (Human alphaherpesvirus 3 [6]) | EC50 (Human alphaherpesvirus 3 [7]) | CC50 (MDCK) | CC50 [8] | EC50 (Human alphaherpesvirus 2) | IC50 (L1210) | EC50 (Human alphaherpesvirus 1 [9]) | IC50 (HeLa [10]) | IC50 (CCRF-CEM [11]) | Ratio IC50 (CCRF-CEM [12]) | EC50 (Coxsackievirus B4) | MCC [13] | EC50 (Punta Toro virus) |
| --- | --- | --- | --- | --- | --- | --- | --- | --- | --- | --- | --- | --- | --- | --- | --- | --- | --- | --- | --- |
| CCOP(=O)(OCC)C1CC(c2ccc3ccccc3c2)ON1C (configuration not stated) | 50 µM | – | – | – | – | – | – | – | – | – | – | – | – | – | – | – | – | – | – |
| CCOP(=O)(OCC)C1CC(c2cccc3ccccc23)ON1C (configuration not stated) | – | 90 µM | – | – | – | – | – | – | – | – | – | – | – | – | – | – | – | – | – |
| CCOP(=O)(OCC)[C@@H]1C[C@H](C(=O)Nc2cc3c4c(cccc4c2)C(=O)N(CCN(C)C)C3=O)ON1C (racemic) | – | – | 37 µM | 50 µM | 37 µM | ≥ 100 µM | 20 µM | ≥ 11 µM | > 100 µM | 62.2 µM | 50 µM | 2.9 µM | 50 µM | 3.3 µM | 6 µM | – | – | – | – |
| CCOP(=O)(OCC)[C@@H]1C[C@@H](C(=O)Nc2cc3c4c(cccc4c2)C(=O)N(CCN(C)C)C3=O)ON1C (racemic) | – | – | 8.9 µM | 45 µM | 8.9 µM | ≥ 100 µM | 26 µM | 14 µM | 75.2 µM | 95.2 µM | – | 1.5 µM | 45 µM | 1.8 µM | 3.4 µM | 5 | – | – | – |
| CCOP(=O)(OCC)[C@@H]1C[C@H](C(=O)Nc2cc3c4c(cccc4c2)C(=O)N(CCN2CCCC2)C3=O)ON1C (racemic) | – | – | 45 µM | > 100 µM | 45 µM | ≥ 100 µM | > 20 µM | > 20 µM | > 100 µM | 89.1 µM | 58 µM | 4.4 µM | > 100 µM | 3 µM | 12 µM | – | – | – | – |
| CCOP(=O)(OCC)[C@@H]1C[C@@H](C(=O)Nc2cc3c4c(cccc4c2)C(=O)N(CCN2CCCC2)C3=O)ON1C (relative stereo) | – | – | 10.9 µM | 45 µM | 8.9 µM | ≥ 100 µM | > 20 µM | > 20 µM | 87.3 µM | > 100 µM | – | 1.7 µM | 45 µM | 1.1 µM | 3.9 µM | 5 | – | – | – |
| NC(=O)c1ncn([C@@H]2O[C@H](CO)[C@@H](O)[C@H]2O)n1 [RIBAVIRIN] | – | – | – | – | – | – | – | – | – | – | – | – | – | – | – | – | > 250 µM | > 250 µM | 112 µM |
